According to ChEMBL document CHEMBL2021780, “Antineoplastic agents. 548. Synthesis of iodo- and diiodocombstatin phosphate prodrugs” (J Nat Prod, 2012):
≈ marks a conversion by molar mass, not a printed value. Calls of active or inactive are those of the source. No cut-off for these calls is given here.

What was measured:
[1] = Solubility of the compound in water; assay type: physicochemical; conditions: buffer
Method in brief: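 Solubility expressed as amount dissolving in 1 mL H₂O at 25 °C.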

[2] = test system: P388; experiment: Growth inhibition of mouse P388 cells after 48 hrs by Z1 Beckman/Coulter particle counter analysis; assay type: functional; conditions: P388, 48 h, read-out: ED50 (the source's name)
Method in brief: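 Mouse P388 leukemia cells were incubated 24 h in 10% horse serum/Fisher medium, then exposed 48 h to serial compound dilutions. ED50 was calculated from cell counts on a Coulter Z1 particle counter.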

[3] = test system: BXPC-3; experiment: Growth inhibition of human BxPC3 cells after 48 hrs by sulforhodamine B assay; assay type: functional; conditions: BXPC-3, 48 h
Method in brief: (§1)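 NCI sulforhodamine B assay. Cells were seeded in 5% FBS/RPMI-1640 and incubated 24 h. Serial compound dilutions were then added for 48 h. Cells were fixed with trichloroacetic acid, stained with SRB and read by microplate reader. GI50 is the concentration giving 50% reduction in net protein increase, calculated from optical density data.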

[4] = test system: MCF7; experiment: Growth inhibition of human MCF7 cells after 48 hrs by sulforhodamine B assay; assay type: functional; conditions: MCF7, 48 h; method in brief: as §1
[5] = test system: NCI-H460; experiment: Growth inhibition of human NCI-H460 cells after 48 hrs by sulforhodamine B assay; assay type: functional; conditions: NCI-H460, 48 h; method in brief: as §1
[6] = test system: KM-20L2; experiment: Growth inhibition of human KM20L2 cells after 48 hrs by sulforhodamine B assay; assay type: functional; conditions: KM-20L2, 48 h; method in brief: as §1
[7] = test system: DU-145; experiment: Growth inhibition of human DU145 cells after 48 hrs by sulforhodamine B assay; assay type: functional; conditions: DU-145, 48 h; method in brief: as §1
[8] = test system: HUVEC; experiment: Antiangiogenic activity in HUVEC assessed as cell growth inhibition after 48 hrs by sulforhodamine B assay; assay type: functional, cell-based; conditions: Homo sapiens
Method in brief: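 HUVECs were grown in EGM-2 medium and tested with the standard SRB growth assay following NCI Developmental Therapeutics Program Matrigel antiangiogenesis protocols. IC50 (concentration causing 50% inhibition) was calculated from plotted data.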

[9] = test system: HUVEC; experiment: Antiangiogenic activity in HUVEC assessed as reduction of cord length at 0.01 ug/ml after 24 hrs by matrigel assay relative to control; assay type: functional, Homo sapiens; design: scale not given: the % may be the effect or the level left
Method in brief: (§2)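 Commercial HUVECs grown in EGM-2 were seeded at 2 × 10⁵ cells/mL onto Matrigel, which had been polymerized 15 min at rt and then 30 min at 37 °C, per NCI DTP protocol. Compound was added and cells were incubated 24 h, then imaged by inverted microscopy. Cord length and junction number were scored against untreated control on a scale from − (none) to +++ (same as control), with ++ = 50% of control.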

[10] = test system: HUVEC; experiment: Antiangiogenic activity in HUVEC assessed as reduction of number of junctions at 0.01 ug/ml after 24 hrs by matrigel assay relative to control; assay type: functional, Homo sapiens; design: scale not given: the % may be the effect or the level left; method in brief: as §2
[11] = test system: HUVEC; experiment: Antiangiogenic activity in HUVEC assessed as cell growth at 0.01 ug/ml after 24 hrs by sulforhodamine B assay relative to control; assay type: functional, Homo sapiens
[12] = test system: HUVEC; experiment: Antiangiogenic activity in HUVEC assessed as cell growth at 0.001 ug/ml after 24 hrs by sulforhodamine B assay relative to control; assay type: functional, Homo sapiens
[13] = test system: HUVEC; experiment: Antiangiogenic activity in HUVEC assessed as cell growth at 0.1 ug/ml after 24 hrs by sulforhodamine B assay relative to control; assay type: functional, Homo sapiens
[14] = test system: HUVEC; experiment: Antiangiogenic activity in HUVEC assessed as cell growth at 1 ug/ml after 24 hrs by sulforhodamine B assay relative to control; assay type: functional; conditions: Homo sapiens, read-out: Activity
[15] = Inhibition of purified tubulin assembly after 20 mins
Method in brief: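 Purified tubulin at 10 μM in 0.8 M monosodium glutamate (pH 6.6), 0.4 mM GTP and 4% (v/v) DMSO, with varying compound concentrations. Extent of assembly was measured after 20 min at 30 °C.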

[16] = test system: Neisseria gonorrhoeae; experiment: Antibacterial activity against Neisseria gonorrhoeae ATCC 49226 by broth microdilution method; assay type: functional
Method in brief: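 Broth microdilution followed NCCLS standard methods. Compounds were reconstituted in sterile DMSO and diluted in the appropriate medium immediately before testing. MIC was taken as the lowest concentration giving no visible growth (optically clear). Assays were repeated on separate days.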

[17] = test system: SF-268; experiment: Growth inhibition of human SF268 cells after 48 hrs by sulforhodamine B assay; assay type: functional; conditions: SF-268, 48 h; method in brief: as §1
[18] = Growth inhibition of human KAT4 cells after 48 hrs by sulforhodamine B assay; assay type: functional; conditions: KAT-4, 48 h
[19] = test system: SW-1736; experiment: Growth inhibition of human SW1736 cells after 48 hrs by sulforhodamine B assay; assay type: functional; conditions: SW-1736, 48 h
[20] = test system: HUVEC; experiment: Antiangiogenic activity in HUVEC assessed as reduction of cord length at 0.001 ug/ml after 24 hrs by matrigel assay relative to control; assay type: functional; conditions: Homo sapiens; method in brief: as §2
[21] = test system: HUVEC; experiment: Antiangiogenic activity in HUVEC assessed as reduction of cord length at 0.0001 ug/ml after 24 hrs by matrigel assay relative to control; assay type: functional; conditions: Homo sapiens
Method in brief: (§3)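 Matrigel was polymerised in wells (15 min rt, then 30 min 37 °C). HUVECs (2 × 10⁵ cells/mL) were added with compound and incubated 24 h, then imaged by inverted microscope. Cord length and junction number were scored semi-quantitatively versus untreated control (− none to +++ same as control).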

[22] = test system: HUVEC; experiment: Antiangiogenic activity in HUVEC assessed as reduction of number of junctions at 0.001 ug/ml after 24 hrs by matrigel assay relative to control; assay type: functional; conditions: Homo sapiens; method in brief: as §2
[23] = test system: HUVEC; experiment: Antiangiogenic activity in HUVEC assessed as reduction of number of junctions at 0.0001 ug/ml after 24 hrs by matrigel assay relative to control; assay type: functional; conditions: Homo sapiens; method in brief: as §3
[24] = test system: HUVEC; experiment: Antiangiogenic activity in HUVEC assessed as cell growth at 0.0001 ug/ml after 24 hrs by sulforhodamine B assay relative to control; assay type: functional, Homo sapiens; conditions: Homo sapiens, HUVEC, 24 h; read-out: Activity
[25] = test system: HUVEC; experiment: Antiangiogenic activity in HUVEC assessed as cell growth at 0.00001 ug/ml after 24 hrs by sulforhodamine B assay relative to control; assay type: functional; conditions: Homo sapiens, read-out: Activity
[26] = Displacement of [3H]colchicine from tubulin at 1 uM after 10 mins
Method in brief: (§4)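 [³H]colchicine binding: 1.0 μM tubulin with 5.0 μM [³H]colchicine and compound, incubated 10 min at 37 °C. The tubulin–colchicine complex was separated from unbound label by retention on DEAE-cellulose filters. Result is inhibition of radiolabel binding.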

[27] = Displacement of [3H]colchicine from tubulin at 10 uM after 10 mins; method in brief: as §4
[28] = test system: Micrococcus luteus; experiment: Antibacterial activity against Micrococcus luteus Presque Isle 456 by broth microdilution method; assay type: functional
Method in brief: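 Broth microdilution per NCCLS bacterial (M7-A5) and yeast standards. Compounds were reconstituted in sterile DMSO and diluted in the appropriate medium just before testing. MIC is the lowest concentration giving complete inhibition of visible growth (optically clear). Assays were repeated on separate days.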

[29] = test system: HUVEC; experiment: Antiangiogenic activity in HUVEC assessed as reduction of cord length at 0.00001 ug/ml after 24 hrs by matrigel assay relative to control; assay type: functional, cell-based; conditions: Homo sapiens; method in brief: as §2
[30] = test system: HUVEC; experiment: Antiangiogenic activity in HUVEC assessed as reduction of cord length at 0.1 ug/ml after 24 hrs by matrigel assay relative to control; assay type: functional, cell-based; conditions: Homo sapiens; method in brief: as §2
[31] = test system: HUVEC; experiment: Antiangiogenic activity in HUVEC assessed as reduction of number of junctions at 0.00001 ug/ml after 24 hrs by matrigel assay relative to control; assay type: functional, cell-based; conditions: Homo sapiens; method in brief: as §2
[32] = test system: HUVEC; experiment: Antiangiogenic activity in HUVEC assessed as reduction of number of junctions at 0.1 ug/ml after 24 hrs by matrigel assay relative to control; assay type: functional, cell-based; conditions: Homo sapiens; method in brief: as §2
[33] = Homo sapiens, HUVEC, 24 h, read-out: Activity

Row | SMILES | EC50 [2] [µg/mL] | GI50 [3] [µg/mL] | GI50 [4] [µg/mL] | GI50 [5] [µg/mL] | GI50 [6] [µg/mL] | GI50 [7] [µg/mL] | IC50 [8] [µg/mL] | IC50 [15] [nM] | Activity ([9]; Homo sapiens) | Activity [20] | Activity [21] | Activity ([10]; Homo sapiens) | Activity [22] | Activity [23] | other results
1 | COc1ccc(/C=C\c2cc(I)c(OC)c(I)c2)cc1OP(=O)([O-])[O-].[Na+].[Na+] | 0.03 | > 1 | 0.066 | 0.327 | > 1 | 0.242 | 0.051 | > 40000 |  |  |  |  |  |  | solubility [1]: 2000 µg/mL; Activity [9]: 75%; Activity [10]: 75%; Activity [11]: >100%; Activity [12]: >100%; Activity [13]: -2%; growth at 1 µg/mL [14]: -7%; MIC [16]: 32 µg/mL
2 | COc1ccc(/C=C\c2cc(I)c(OC)c(I)c2)cc1O | 0.0028 (≈ 5.51 nM) | 0.038 (≈ 74.8 nM) | 0.0027 (≈ 5.31 nM) | 0.0034 (≈ 6.69 nM) | 0.15 (≈ 295 nM) | 0.0021 (≈ 4.13 nM) | 0.00028 (≈ 0.551 nM) | 1500 | Active | Active | inactive | Active | Active | inactive | GI50 [17]: 0.0036 µg/mL (≈ 7.09 nM); GI50 [18]: 0.039 µg/mL (≈ 76.8 nM); GI50 [19]: 1.2 µg/mL (≈ 2360 nM); growth at 0.01 µg/mL [11, 33]: 4%; growth at 0.001 µg/mL [12, 33]: 8%; growth at 0.0001 µg/mL [24]: 84%; growth at 10 pg/mL [25]: 87%; inhibition [26]: 95%; inhibition [27]: 100%; MIC [28]: 4 µg/mL (≈ 7870 nM)
3 | COc1ccc(/C=C\c2cc(I)c(OC)c(OC)c2)cc1OP(=O)(O)O |  |  |  |  |  |  |  |  | Active | Active | inactive | Active | Active | inactive | Activity [29]: inactive; Activity [30]: Active; Activity [31]: inactive; Activity [32]: Active
